Data published in ChEMBL document CHEMBL1138910, “Racemic and chiral sulfoxides as potential prodrugs of 4-pyrone COX-2 inhibitors” (Bioorg Med Chem Lett, 2006).
≈ marks a conversion by molar mass, not a printed value.

What was measured:
[1] = target: T1, Prostaglandin G/H synthase 2 (Homo sapiens, UniProt P35354); assay: Inhibition of COX2 in human whole blood; type: tissue-based
T1 sequence (P35354 whole entry): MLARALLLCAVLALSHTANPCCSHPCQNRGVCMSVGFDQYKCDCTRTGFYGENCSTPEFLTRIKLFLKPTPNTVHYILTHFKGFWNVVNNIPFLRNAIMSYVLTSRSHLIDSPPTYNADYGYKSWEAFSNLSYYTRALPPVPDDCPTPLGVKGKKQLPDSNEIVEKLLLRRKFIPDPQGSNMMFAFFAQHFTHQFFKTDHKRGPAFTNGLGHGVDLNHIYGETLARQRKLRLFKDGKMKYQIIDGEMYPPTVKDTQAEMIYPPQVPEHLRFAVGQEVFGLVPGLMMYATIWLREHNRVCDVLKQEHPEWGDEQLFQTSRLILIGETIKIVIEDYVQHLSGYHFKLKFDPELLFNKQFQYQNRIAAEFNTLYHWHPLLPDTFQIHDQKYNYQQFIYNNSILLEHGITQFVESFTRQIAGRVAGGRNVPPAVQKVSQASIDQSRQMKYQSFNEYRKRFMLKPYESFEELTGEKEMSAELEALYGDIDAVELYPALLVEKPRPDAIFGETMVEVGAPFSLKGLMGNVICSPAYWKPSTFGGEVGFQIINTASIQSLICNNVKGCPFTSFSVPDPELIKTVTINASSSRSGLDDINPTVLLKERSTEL

[2] = Metabolic stability in human liver microsomes at 5 uM after 30 min […]; type: ADME, Microsome; settings: in the assay text read “37 degC” for “30 degC”, read-out: Stability
[3] = Metabolic stability in rat liver microsomes at 5 uM after 30 min […]; type: ADME, Microsome; settings: in the assay text read “37 degC” for “30 degC”, read-out: Stability
Rattus norvegicus [4] = species on record: Rattus norvegicus; assay: Inhibition of yeast-induced pyresis in Wistar rat; type: functional
Summary of the method: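 Yeast-induced pyresis in rats, an acute therapeutic protocol with a single oral dose. Temperature was measured at 1 h intervals from 1 to 5 h after dosing. ED50 was derived from four doses with six to eight animals per group.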

[5] = Solubility in simulated gastric fluid at pH 1.8, 37 degC after 24 hrs; type: physicochemical
Rattus norvegicus [6] = assay: Inhibition of adjuvant-induced arthritis in Wistar rat at 0.1 mg/kg, po; type: functional
Summary of the method: (§1)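 Adjuvant-induced arthritis in male Wistar rats run as a therapeutic protocol. Compounds were given orally once daily for 7 days, starting on day 14 after arthritis induction. Paw edema was measured 24 h after the last dose. Results are reported as ED50 from four doses (six to eight animals per group) or as % inhibition at the stated dose.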

[7] = Solubility in PBS at pH 7.2, 37 degC after 24 hrs; type: physicochemical
Rattus norvegicus [8] = assay: Activity against adjuvant-induced arthritis in po dosed Wistar rat; type: functional, organism-based; summary of the method: as §1
[9] = Tmax in Wistar rat at 1 mg/kg, po; type: ADME, organism-based; parameters: dose 1 mg/kg, route oral; settings: in vivo
Rattus norvegicus [10] = assay: Tmax in Wistar rat after administration as its prodrug at 1 mg/kg, po; type: ADME, organism-based; parameters: dose 1 mg/kg, route oral; settings: in vivo
Rattus norvegicus [11] = assay: Cmax in Wistar rat after administration as its prodrug at 1 mg/kg, po; type: ADME, organism-based; parameters: dose 1 mg/kg, route oral; settings: in vivo
[12] = AUC in Wistar rat at 1 mg/kg, po; type: ADME, organism-based; parameters: dose 1 mg/kg, route oral; settings: plasma
[13] = Cmax in Wistar rat at 1 mg/kg, po; type: ADME, organism-based; parameters: dose 1 mg/kg, route oral; settings: in vivo
Rattus norvegicus [14] = assay: Ratio AUC for prodrug to the parent compound in Wistar rat at 1 mg/kg, po; type: ADME, organism-based; parameters: dose 1 mg/kg, route oral; settings: in vivo
Rattus norvegicus [15] = assay: AUC in Wistar rat after administration as its prodrug at 1 mg/kg, po; type: ADME, organism-based, Plasma; parameters: dose 1 mg/kg, route oral; settings: in vivo
Rattus norvegicus [16] = assay: Inhibition of adjuvant-induced arthritis in Wistar rat at 0.01 mg/kg, po; type: functional; summary of the method: as §1

SMILES	IC50 [1]	remaining at 0.5 h, 5 µM [2]	remaining at 0.5 h, 5 µM [3]	solubility at 24 h [5]	solubility at 24 h [7]	ED50 (Rattus norvegicus [4])	further results
Cc1cc(=O)c(Oc2ccc(Cl)cc2F)c(-c2ccc([S@@+](C)[O-])cc2)o1		48%	87%				
CS(=O)(=O)c1ccc(C2=C(c3ccccc3)C(=O)OC2)cc1 [ROFECOXIB]						0.9 mg/kg	EC50 (Rattus norvegicus [8]): 0.3 mg/kg
Cc1cc(=O)c(Oc2ccc(F)cc2F)c(-c2ccc([S+](C)[O-])cc2)o1 (configuration not stated)	920 nM	24%	54%	527 µg/mL (≈ 1400 µM)	150 µg/mL (≈ 399 µM)	1.3 mg/kg	Tmax [9]: 0.3 h; AUC [12]: 1310 ng·h/mL; Cmax [13]: 1310 ng/mL; inhibition in vivo at 0.1 mg/kg (Rattus norvegicus [6]): 59%
Cc1cc(=O)c(Oc2ccc(Br)cc2F)c(-c2ccc([S@+](C)[O-])cc2)o1	200 nM	42%	80%				
Cc1cc(=O)c(Oc2ccc(Cl)cc2F)c(-c2ccc([S@+](C)[O-])cc2)o1		41%	67%				
Cc1cc(=O)c(Oc2ccc(F)cc2F)c(-c2ccc([S@@+](C)[O-])cc2)o1	2100 nM	20%	55%				
Cc1ccc(-c2ncc(Cl)cc2-c2ccc(S(C)(=O)=O)cc2)cn1 [ETORICOXIB]						1 mg/kg	EC50 (Rattus norvegicus [8]): 0.44 mg/kg
Cc1cc(=O)c(Oc2ccc(Cl)cc2F)c(-c2ccc(S(C)(=O)=O)cc2)o1		6%	27%	18 µg/mL (≈ 44 µM)	5 µg/mL (≈ 12.2 µM)	0.8 mg/kg	inhibition in vivo at 0.1 mg/kg (Rattus norvegicus [6]): 63%

Now from value to compound, other results behind:

IC50 [1]	remaining at 0.5 h, 5 µM [2]	remaining at 0.5 h, 5 µM [3]	solubility at 24 h [5]	solubility at 24 h [7]	SMILES	ED50 (Rattus norvegicus [4])	further results
270 nM	17%	38%			Cc1cc(=O)c(Oc2ccc(F)cc2F)c(-c2ccc([S@+](C)[O-])cc2)o1		
	57%	86%	70 µg/mL (≈ 178 µM)	37 µg/mL (≈ 94.2 µM)	Cc1cc(=O)c(Oc2ccc(Cl)cc2F)c(-c2ccc([S+](C)[O-])cc2)o1 (configuration not stated)	2.3 mg/kg	inhibition in vivo at 0.1 mg/kg (Rattus norvegicus [6]): 56%
	2%	26%	9 µg/mL (≈ 22.9 µM)	7 µg/mL (≈ 17.8 µM)	Cc1cc(=O)c(Oc2ccc(F)cc2F)c(-c2ccc(S(C)(=O)=O)cc2)o1	0.7 mg/kg	Tmax [9]: 1 h; Tmax (Rattus norvegicus [10]): 2.3 h; Cmax (Rattus norvegicus [11]): 2959 ng/mL; AUC [12]: 9220 ng·h/mL; Cmax [13]: 1510 ng/mL; inhibition in vivo at 0.1 mg/kg (Rattus norvegicus [6]): 68%; Ratio AUC (Rattus norvegicus [14]): 14; AUC (Rattus norvegicus [15]): 18646 ng·h/mL
	64%	77%	31 µg/mL (≈ 70.9 µM)	15 µg/mL (≈ 34.3 µM)	Cc1cc(=O)c(Oc2ccc(Br)cc2F)c(-c2ccc([S+](C)[O-])cc2)o1 (configuration not stated)	2.8 mg/kg	inhibition in vivo at 0.01 mg/kg (Rattus norvegicus [16]): 58%; Tmax [9]: 0.3 h; AUC [12]: 43 ng·h/mL; Cmax [13]: 37 ng/mL
1580 nM	62%	93%			Cc1cc(=O)c(Oc2ccc(Br)cc2F)c(-c2ccc([S@@+](C)[O-])cc2)o1		
	12%	34%	4 µg/mL (≈ 8.82 µM)	1 µg/mL (≈ 2.21 µM)	Cc1cc(=O)c(Oc2ccc(Br)cc2F)c(-c2ccc(S(C)(=O)=O)cc2)o1	3.2 mg/kg	inhibition in vivo at 0.01 mg/kg (Rattus norvegicus [16]): 60%; Tmax [9]: 2.2 h; Tmax (Rattus norvegicus [10]): 1.5 h; Cmax (Rattus norvegicus [11]): 243 ng/mL; AUC [12]: 1270 ng·h/mL; Cmax [13]: 177 ng/mL; Ratio AUC (Rattus norvegicus [14]): 28; AUC (Rattus norvegicus [15]): 1125 ng·h/mL
